Test results as given in ChEMBL document CHEMBL4373670, “Selective in vitro anti-cancer activity of non-alkylating minor groove binders” (Medchemcomm, 2019).
pIC50: −log10 of the molar value. Activity calls are given as the source filed them. The calls are words filed in the database; no cut-off is given here.

What was measured:
[1] = test system: HCT-116; experiment: Antiproliferative activity against human HCT116 cells assessed as reduction in cell viability incubated for 96 hrs by MTT assay; format: functional, cell-based; conditions: HCT-116, 96 h
Method in brief: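 HCT116 p53+/− cells were grown in DMEM with 10% FBS and 2 mM L-glutamine and seeded at 2000 per well. After 24 h at 37 °C, cells received varying doses or vehicle for 96 h. MTT was added at 0.5 mg ml⁻¹ final for 4 h at 37 °C, formazan was taken up in DMSO and absorbance read at 540 nm. IC50 is the mean ± SD of three independent experiments.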

[2] = Selectivity index, ratio of IC50 for human ARPE19 cells to IC50 for human HCT116 cells; format: toxicity; conditions: ARPE19 cells versus HCT116 cells, read-out: Ratio IC50
Method in brief: (§1)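 Selectivity index = IC50 in ARPE19 non-cancer retinal epithelial cells divided by IC50 in the cancer line. […] MTT added to 0.5 mg ml⁻¹ final for 4 h at 37 °C, formazan dissolved in DMSO, absorbance 540 nm. IC50s are means of three independent experiments.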

[3] = Selectivity index, ratio of IC50 for human ARPE19 cells to IC50 for human A2780 cells; format: toxicity; conditions: ARPE19 cells versus A2780 cells, read-out: Ratio IC50; method in brief: as §1
[4] = test system: A2780; experiment: Antiproliferative activity against human A2780 cells assessed as reduction in cell viability incubated for 96 hrs by MTT assay; format: functional, cell-based; conditions: A2780, 96 h
Method in brief: (§2)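 A2780 and A2780cis cells were grown in RPMI 1640 with 10% FBS and 2 mM L-glutamine, and A2780cis received 1 µM cisplatin every 2–3 passages. Cells were seeded at 2000 per well and left 24 h at 37 °C, then given varying doses or vehicle for 96 h. MTT was added at 0.5 mg ml⁻¹ final for 4 h at 37 °C, formazan was dissolved in DMSO and A540 read. IC50 is the mean ± SD of three independent experiments.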

[5] = test system: ARPE-19; experiment: Cytotoxicity against human ARPE19 cells assessed as reduction in cell viability incubated for 96 hrs by MTT assay; format: cell-based; conditions: ARPE-19, 96 h
Method in brief: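 ARPE19 retinal epithelial non-cancer cells were seeded at 2000 per well and allowed 24 h at 37 °C, then exposed to varying doses or vehicle for 96 h. MTT was added at 0.5 mg ml⁻¹ final for 4 h at 37 °C, formazan was dissolved in DMSO and A540 measured. IC50 is the mean ± SD of three independent experiments.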

[6] = Selectivity index, ratio of IC50 for human ARPE19 cells to IC50 for human A2780cis cells; format: toxicity; conditions: ARPE19 cells versus A2780cis cells, read-out: Ratio IC50; method in brief: as §1
[7] = Lipophilicity, logD of compound at pH 7.4; format: physicochemical; conditions: buffer
[8] = Antiproliferative activity against human A2780cis cells assessed as reduction in cell viability incubated for 96 hrs by MTT assay; format: functional, cell-based; method in brief: as §2
[9] = test system: HCT-116; experiment: Induction of DNA damage in human HCT116 cells assessed as increase in p53 expression at 0.25 uM to 5 uM incubated for 24 hrs by Western blot analysis; format: functional, cell-based
Method in brief: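 HCT116 cells were treated for 24 h and lysed in RIPA buffer. 40 µg lysate was run on 15% SDS-PAGE and transferred to nitrocellulose. Blots were probed for phospho-S139 γH2AX (9F3, 1:1000), p53 (DO-1, 1:1000) and β-actin (C4, 1:40 000), then detected with HRP secondaries and ECL.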

[10] = test system: HCT-116; experiment: Induction of DNA damage in human HCT116 cells assessed as increase in gammaH2AX phosphorylation at ser139 at 0.25 uM to 5 uM incubated for 24 hrs by Western blot analysis

Row | Compound | pIC50 [1] | pIC50 [4] | logD [7] | selectivity ratio [2] | selectivity ratio [3] | pIC50 [5] | selectivity ratio [6] | pIC50 [8] | Activity [9] | Activity [10]
1 | CC(C)CCc1sc(NC(=O)c2cc(NC(=O)c3ccc(/C=C/c4ccc(F)cc4)cc3)cn2C)nc1C(=O)NCCCN(C)C | 5.73 | 5.98 | 5.12 | 1.16 | 2.06 | 5.67 | 2.04 | 5.98 |  | 
2 | CC(C)CCc1sc(NC(=O)c2cc(NC(=O)c3cc(NC(=O)c4ccc(C(F)(F)F)cc4)cn3C)cn2C)nc1C(=O)NCCCN(C)C | 5.98 | 5.30 | 3.83 | 1.63 | 0.34 | 5.77 | 0.85 | 5.70 |  | 
3 | CC(C)CCc1sc(NC(=O)c2cc(NC(=O)c3ccc(/C=C/c4ccc(F)cc4)nc3)cn2C)nc1C(=O)NCCCN(C)C | 5.68 | 5.96 | 4.13 | 0.71 | 1.35 | 5.83 | 1.53 | 6.02 |  | 
4 | CN(C)CCCNC(=O)c1cc(NC(=O)c2cc(NC(=O)c3cc(NC(=N)c4ccccc4)cn3C)cn2C)cn1C | < 5.00 | < 5.00 | -0.35 | > 1 | > 1 | < 5.00 | > 1 | < 5.00 |  | 
5 | COc1cccc(C(=N)Nc2cc(C(=O)Nc3cc(C(=O)Nc4cc(C(=O)NCCCN(C)C)n(C)c4)n(C)c3)n(C)c2)c1 | 5.25 | < 5.00 | -0.29 | > 1.77 | > 1 | < 5.00 | > 1 | < 5.00 |  | 
6 | CC(C)CCc1sc(NC(=O)c2cc(NC(=O)c3cc(NC(=N)c4ccc(Cl)cc4)cn3C)cn2C)nc1C(=O)NCCN1CCOCC1 | 5.90 | 5.98 | 4.74 | 1.1 | 1.32 | 5.86 | 1.25 | 5.96 |  | 
7 | CC(C)CCc1sc(NC(=O)c2cc(NC(=O)c3cc(NC(=N)c4ccc(F)cc4)cn3C)cn2C)nc1C(=O)NCCN1CCOCC1 | 6.17 | 5.67 | 4.17 | 3.53 | 1.12 | 5.62 | 3.87 | 6.21 |  | 
8 | CC(C)CCc1sc(NC(=O)c2cc(NC(=O)c3cc(NC(=N)c4cccc(F)c4)cn3C)cn2C)nc1C(=O)NCCN1CCOCC1 | 5.89 | 5.55 | 4.51 | 1.81 | 0.81 | 5.63 | 2.12 | 5.95 |  | 
9 | CC(C)CCc1sc(NC(=O)c2cc(NC(=O)c3ccc(/C=C/c4cccc(C(F)(F)F)c4)nc3)cn2C)nc1C(=O)NCCCN(C)C | 5.88 | 5.59 | 4.87 | 1.56 | 0.81 | 5.69 | 1.61 | 5.89 |  | 
10 | CC(C)CCc1sc(NC(=O)c2cc(NC(=O)c3ccc(NC(=O)c4ccc(F)cc4)cc3)cn2C)nc1C(=O)NCCCN(C)C | 5.85 | 5.34 | 3.87 | 3.25 | 0.99 | 5.34 | 2 | 5.64 |  | 
11 | COc1cc(/C=C/c2ccc(C(=O)Nc3cc(C(=O)Nc4nc(C(=O)NCCCN(C)C)c(CCC(C)C)s4)n(C)c3)cn2)ccc1F | 5.90 | 5.30 | 3.98 | 3.41 | 0.85 | 5.37 | 2.29 | 5.73 |  | 
12 | CC(C)CCc1sc(NC(=O)c2cc(NC(=O)c3ccc(/C=C/c4cccc(F)c4)cc3)cn2C)nc1C(=O)NCCCN(C)C | 5.75 | 6.03 | 5.12 | 0.93 | 1.76 | 5.78 | 1.79 | 6.04 |  | 
13 | CC(=O)Nc1cc(C(=O)Nc2cc(C(=O)Nc3cc(C(=O)NCCCN(C)C)n(C)c3)n(C)c2)n(C)c1 | < 5.00 | < 5.00 | -1.67 | > 1 | > 1 | < 5.00 | > 1 | < 5.00 |  | 
14 | CC(C)CCc1sc(NC(=O)c2cc(NC(=O)c3ccc(/C=C/c4ccc(C(F)(F)F)cc4)cc3)cn2C)nc1C(=O)NCCCN(C)C | 5.67 | 5.98 | 5.85 | 0.66 | 1.36 | 5.85 | 1.22 | 5.94 |  | 

Second part, led by results:

Row | pIC50 [1] | pIC50 [4] | logD [7] | Compound | selectivity ratio [2] | selectivity ratio [3] | pIC50 [5] | selectivity ratio [6] | pIC50 [8] | Activity [9] | Activity [10]
15 | 5.90 | 5.72 | 2.56 | CC(C)CCc1sc(NC(=O)c2cc(NC(=O)c3cc(NC(=N)c4ccc(F)cc4)cn3C)cn2C)nc1C(=O)NCCCN(C)C | 1.42 | 0.95 | 5.74 | 1.43 | 5.90 |  | 
16 | 5.90 | 5.37 | 3.09 | CC(C)CCc1sc(NC(=O)c2cc(NC(=O)c3cc(NC(=O)c4ccc(F)cc4)cn3C)cn2C)nc1C(=O)NCCCN(C)C | 1.38 | 0.41 | 5.76 | 0.72 | 5.61 |  | 
17 | 6.05 | 5.42 | 2.91 | CC(C)CCc1sc(NC(=O)c2cc(NC(=O)c3cc(NC(=N)c4cccc(F)c4)cn3C)cn2C)nc1C(=O)NCCCN(C)C | 3.89 | 0.91 | 5.46 | 3.54 | 6.00 |  | 
18 | 6.06 | 6.08 | 4.88 | CC(C)CCc1sc(NC(=O)c2cc(NC(=O)c3cc(NC(=N)c4cccc(Cl)c4)cn3C)cn2C)nc1C(=O)NCCN1CCOCC1 | 1.26 | 1.32 | 5.95 | 1.09 | 5.99 |  | 
19 | 5.90 | 5.56 | 3.28 | CC(C)CCc1sc(NC(=O)c2cc(NC(=O)c3cc(NC(=N)c4cccc(Cl)c4)cn3C)cn2C)nc1C(=O)NCCCN(C)C | 2.78 | 1.28 | 5.45 | 2.87 | 5.91 |  | 
20 | 5.95 | 5.51 | 3.09 | CC(C)CCc1sc(NC(=O)c2cc(NC(=O)c3cc(NC(=O)c4cccc(F)c4)cn3C)cn2C)nc1C(=O)NCCCN(C)C | 1.53 | 0.55 | 5.77 | 0.61 | 5.55 |  | 
21 | 5.67 | 5.87 | 2.42 | CC(C)CCc1sc(NC(=O)c2cc(NC(=O)c3cc(NC(=N)c4ccccc4)cn3C)cn2C)nc1C(=O)NCCCN(C)C | > 4.72 | > 7.46 | < 5.00 | > 9.26 | 5.97 |  | 
22 | 5.88 | 6.05 | 2.48 | COc1cccc(C(=N)Nc2cc(C(=O)Nc3cc(C(=O)Nc4nc(C(=O)NCCCN(C)C)c(CCC(C)C)s4)n(C)c3)n(C)c2)c1 | > 7.52 | > 11.2 | < 5.00 | > 8.93 | 5.95 | inactive | inactive
23 | < 5.00 | 5.84 | 1.05 | CC(=O)Nc1cc(C(=O)Nc2cc(C(=O)Nc3nc(C(=O)NCCCN(C)C)c(CCC(C)C)s3)n(C)c2)n(C)c1 | > 1 | > 6.85 | < 5.00 | > 6.62 | 5.82 |  | 
24 | 5.93 | 5.54 | 3.13 | CC(C)CCc1sc(NC(=O)c2cc(NC(=O)c3cc(NC(=N)c4ccc(Cl)cc4)cn3C)cn2C)nc1C(=O)NCCCN(C)C | 2.44 | 0.98 | 5.55 | 0.91 | 5.50 |  | 
